# Diaph act CS: activates diaphorase or chemically reduces, flagging diaphorase assay artifacts; activation factor at 20 µM; actives 0.005% (n = 190,000); AID 1229; Diaphorase/resazurin coupled assay, resorufin fluorescence, 16 min; active compounds read high; 1 = vehicle wells, 0 = NADH-free wells;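 active = diaphorase activity raised at least twofold by the compound at 20 µM; inactive = activation factor below 2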
#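 Measured by – red resorufin fluorescence at 544/590 nm excitation/emission · Test system – Clostridium kluyveri diaphorase, purified enzyme · Incubation – reaction time 16 min, room temperature · Buffer or medium – 50 mM HEPES pH 7.4 with 4.542 mM MgCl2, 0.005% Tween 20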
# G6PDH CS: inhibits Leuconostoc G6PDH, flagging false hits in G6PDH-based assays; Purified L. mesenteroides G6PDH, diaphorase/resazurin coupled fluorescence, 45 min; inhibition, % at 5 µM; actives 0.12% (n = 200,000)
# Diaphorase inh: counter-screen for diaphorase-based assays: diaphorase inhibitors and chemical oxidizers; diaphorase resazurin-to-resorufin fluorescence, NADH, 16 min; bacterial (C. kluyveri) enzyme, not human; inhibition, % at 20 µM; actives 0.69% (n = 190,000);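 active = primary screen inhibition at 20 µM above a set limit, cut at about 50% in these data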
#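 Test system: Clostridium kluyveri diaphorase enzyme / Quantity: diaphorase at 0.14 U/mL in enzyme working solution / Incubation: 16-min room-temperature incubation before reading / Benchmarks: NADH-free wells as positive control, DMSO-only neutral wells / Signal: resorufin fluorescence 544/590 nm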
# L major viab: Leishmania major promastigote growth inhibition; inhibition, % at 10 µM; actives 9% (n = 200,000); Leishmania major promastigotes, resazurin fluorescence viability;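 also: promastigotes grown with compound for 44 hours at 28 °C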
# DTT redox prof: compounds producing H2O2 with reducing agent – biochemical, NIH compound library profiling, artefact control for MLSCN library redox annotation, primary screen; activation, % at 10 µM; DTT-dependent redox cycling H2O2, phenol red/HRP absorbance; 100% = 100 µM peroxide control, 0% = buffer; actives 0.03% (n = 200,000); AID 878;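 active = activation of at least 50% relative to the plate's high and low controls in the primary single-dose screen; inactive = activation below 50%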;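 also: compound incubated with DTT at 0.8 mM final as the reducing agent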
# PfGluPho inh: PfG6PD (Plasmodium falciparum) enzyme inhibition; inhibition, % at 20 µM; actives 0.78% (n = 350,000); PfGluPho enzyme, NADPH resazurin-diaphorase fluorescence; AID 504690;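 active = inhibition reaching at least a set limit at 20 µM in the primary screen, cut at about 59% in these data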
# A number is an active result; i = inactive; nt = no result given. Shown is part of a subset that was picked to be rich in hits. Rule as the data show it, unless noted: active = inhibition above about 50%; inactive = the rest.
SMILES,Diaph act CS,G6PDH CS,Diaphorase inh,L major viab,DTT redox prof,PfGluPho inh
COc1cccc(CNS(=O)(=O)c2ccc3c(c2)N(C(C)=O)CCO3)c1,nt,nt,nt,nt,nt,i
COc1ccc(C(=O)/C=C/C(=O)N(Cc2ccccc2)C(C(=O)NC2CCCCC2)c2ccncc2)c(O)c1 (stereo not given),i,i,i,93,i,i
Cc1cc(C)c(S(=O)(=O)c2ccccc2C)c(OCC(C)(C)C)n1,i,i,i,96,i,i
CC(C)(C)c1ccc(S(=O)(=O)/N=C2\C=C(NS(=O)(=O)c3ccccc3)C(=O)c3ccccc32)cc1,nt,nt,nt,nt,nt,i
Cc1cc([N+](=O)[O-])nn1CC(=O)NCc1ccco1,i,i,i,50.5,i,i
C=CCc1ccccc1OCC(O)CN1CCN(CCN2C(=O)c3cccc4cccc(c34)C2=O)CC1 (stereo not given),i,i,i,100,i,i
CN1C(=O)C2(c3ccccc31)N(C)CC(c1ccccc1)C21SC(=S)N(Cc2ccco2)C1=O (stereo not given),i,i,i,99,i,i
COc1cccc(NC(=O)c2cccc(C(=O)Nc3cccc(OC)c3)c2)c1,nt,nt,nt,nt,nt,i
CC1CCN(C(=S)NC(=O)c2cccs2)CC1,i,i,i,i,i,i
O=C(c1ccccc1)c1ccc(OCCCCN2CCCCC2)cc1,i,i,i,97.7,i,i
COc1ccccc1CCNCc1ccc(OC)c(OCc2ccccc2)c1,i,i,i,100,i,i
Cc1ccccc1OCC(O)CN(Cc1ccccc1O)C1CCCCC1 (stereo not given),i,i,i,91.4,i,i
Cc1cccc(C)c1NC(=O)c1ccc([N+](=O)[O-])s1,i,i,i,99,i,i
CC(=O)Nc1ccc(S(=O)(=O)N2CC3(C)CC2CC(C)(C)C3)cc1 (stereo not given),i,i,i,i,i,i
CCOc1ccc(CNC2CCCc3ccccc32)cc1 (stereo not given),i,i,i,69.7,i,i
COc1ccc(OC)c(NC(=O)C2CCN(C(=O)C3CC(=O)N(c4ccc(C)cc4)C3)CC2)c1 (stereo not given),nt,nt,nt,nt,nt,i
Cc1ccccc1CN1C(=O)Nc2ccccc2C(=O)N1C(C)(C)C,i,i,i,i,i,i
O=C(COC(=O)CCc1nc2ccccc2c(=O)[nH]1)Nc1c(Cl)cccc1C(F)(F)F,nt,nt,nt,nt,nt,i
Cc1cccc(C)c1OCC(O)CN1CCC(CN2C(=O)c3cccc4cccc(c34)C2=O)CC1 (stereo not given),i,i,i,93,i,i
N#Cc1cn(-c2ccccc2)nc1-c1ccc2c(c1)OCCO2,i,i,i,i,i,i
CC(C)c1[nH]nc2c1C(c1cccs1)C(C#N)=C(N)O2 (stereo not given),i,i,i,59,i,i
Cc1ccc(-c2cc(C(F)F)n3ncc(C(=O)N4CCN5CCCC5C4)c3n2)cc1 (stereo not given),i,i,i,55,i,i
O=C(CCNc1ccc(F)cc1)c1cccc([N+](=O)[O-])c1,i,i,i,97,i,i
CCCc1nc(-c2cc3ccc(C)cc3[nH]c2=O)no1,i,i,i,i,i,i
COc1cccc(-c2nnc(NC(=O)c3ccc(Cl)s3)o2)c1,i,i,i,54.8,i,i
SMILES,Diaph act CS,G6PDH CS,Diaphorase inh,L major viab,DTT redox prof,PfGluPho inh
C(=N\n1cnnc1)/c1cccc(Oc2ccccc2)c1,i,i,i,i,i,i
CCOc1ccc(-c2nc(-c3cccnc3)no2)cc1OCC,i,i,i,81,i,i
O=C(CSc1nc(C2CCCCC2)nc2ccccc12)NCc1ccc2c(c1)OCO2,i,i,i,53.0,i,i
CCC(C)(C)NC(=O)C(c1ccc(OC)cc1)N(C(=O)CCC(=O)Nc1cc(C)on1)c1ccc(F)cc1 (stereo not given),nt,nt,nt,nt,nt,i
CC1(C)CC(N=c2cc(-c3ccccc3)oc3ccc(Cl)cc23)CC(C)(C)N1,i,i,i,100.6,i,i
O=C(c1ccccc1F)N1CCN(Cc2ccc3c(c2)OCO3)CC1,nt,nt,nt,nt,nt,i
COc1ccc(CC(=O)NNc2ncnc3c2cnn3-c2ccc(C)cc2)cc1OC,i,i,i,i,i,i
Cc1c(/C=N/NC(=O)c2ccccc2O)c2ccccn2c1C(=O)c1ccc(F)cc1,i,i,i,59,i,i
COc1ccc(C(=O)C/C(=C\C(=O)c2ccc(C)cc2)c2ccccc2)cc1,i,i,i,52,i,i
O=C(C1CCCCC1)N1CCN(c2ccccc2F)CC1,i,i,i,i,i,i
CCN(CC)CCCNC(=O)c1cc2c(-c3cccc(OC)c3)nn(C)c2s1,nt,nt,nt,nt,nt,i
c1ccc(CNCCCNCCCCNCCCNCc2ccccc2)cc1,nt,nt,nt,nt,nt,i
COc1cccc(NC2=Nc3cccc4cccc2c34)c1,i,i,i,i,i,i
O=S(=O)(c1ccccc1)c1nc(-c2ccco2)oc1Nc1ccccc1,i,i,i,76,i,i
O=S(=O)(c1ccc(Br)cc1)c1cnc2ccccc2n1,i,i,i,84,i,i
O=C(Nc1ccc(N2CCCC2)c(Cl)c1)c1ccccc1[N+](=O)[O-],i,i,i,i,i,i
Cc1ccc(S(=O)(=O)Nc2c(C)n(C)n(-c3ccccc3)c2=O)cc1,i,i,i,i,i,i
CN(CC1CCOCC1)C(=O)CC1C(=O)NCCN1Cc1cccc(C(F)(F)F)c1 (stereo not given),nt,nt,nt,nt,nt,i
COC(=O)C1(CCSC)NC(c2ccc(O)c(OC)c2)C2C(=O)N(c3ccc(C)cc3)C(=O)C21 (stereo not given),i,i,i,i,i,i
C[C@@H]1CN([C@H](C)CO)C(=O)CCCn2nncc2CO[C@H]1CN(C)C(=O)Nc1cccc2ccccc12,nt,nt,nt,nt,nt,i
Cc1ccc(C(C)C)c(OCC(=O)NN=C2CCCC(=O)C2)c1,nt,nt,nt,nt,nt,i
O=C1C2C3C=CC(C3)C2C(=O)N1CNc1ccc(O)cc1 (stereo not given),i,i,64,nt,nt,nt
Cc1cccc(C(=O)NCC(=O)NCC2COc3ccccc3O2)c1 (stereo not given),nt,nt,nt,nt,nt,i
Cc1occc1-c1nnc(SC(C)C(=O)Nc2ccccc2F)o1 (stereo not given),nt,nt,nt,nt,nt,i
CCOC(=O)c1cc(-c2ccc(C)cc2)n(CCC(=O)N2CCN(c3ccccn3)CC2)c1C,i,i,i,90,i,i
SMILES,Diaph act CS,G6PDH CS,Diaphorase inh,L major viab,DTT redox prof,PfGluPho inh
Cc1csc(NC(=O)Cn2nc(C)c([N+](=O)[O-])c2C)n1,i,i,i,i,i,i
CN(C)Cc1c(C(=O)N/N=C/c2ccncc2)nnn1-c1nonc1N,nt,nt,nt,nt,nt,i
O=C(CNC(=O)c1ccccc1)N/N=C/c1cc(Br)ccc1O,i,i,i,80,i,i
O=C(CCc1ccccc1)N1CCN(c2ccccn2)CC1,i,i,i,52,i,i
COc1cccc(-n2c([S-])c(C(=O)Nc3ccc(S(=O)(=O)N4CCOCC4)cc3)[n+]3cc(C(N)=O)ccc23)c1,nt,nt,nt,nt,nt,i
Fc1ccccc1CNCCC(Cc1ccccc1)c1ccc2c(c1)OCO2 (stereo not given),i,i,i,66,i,i
COC(=O)c1c(NC(=S)NN2CCN(C)CC2)sc2c1CCC(C)C2 (stereo not given),i,i,i,100,i,i
CCCOc1ccc(C(C(=O)OCCN(CC)CC)c2ccccc2)cc1 (stereo not given),i,i,i,99,i,i
